Data: ChEMBL document CHEMBL1158122, “Anti-inflammatory, anti-tumor-promoting, and cytotoxic activities of constituents of marigold (Calendula officinalis) flowers” (J Nat Prod, 2006)

Legend:
[1] = tested on: HOP-92; assay: Cytotoxicity against human HOP-92 cells after 48 hrs by SRB assay; type: functional; conditions: HOP-92, 48 h
[2] = tested on: MCF7; assay: Cytotoxicity against human MCF7 cells after 48 hrs by SRB assay; type: functional; conditions: MCF7, 48 h
[3] = tested on: KM12; assay: Cytotoxicity against human KM12 cells after 48 hrs by SRB assay; type: functional; conditions: KM12, 48 h
[4] = tested on: UO-31; assay: Cytotoxicity against human UO-31 cells after 48 hrs by SRB assay; type: functional; conditions: UO-31, 48 h
Summary of the method: (§1)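 Tested in the NCI panel of 60 human tumour cell lines covering lung, colon, melanoma, renal, ovarian, breast and leukaemia. At least five concentrations were run in 10-fold dilutions starting from 10^-4 M. Exposure was continuous for 48 h. Growth or viability was estimated by sulforhodamine B protein staining, and GI50 values were reported.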

[5] = Cytotoxicity against human Raji cells assessed as cell viability at 100 molar ratio; type: cell-based; conditions: read-out: Activity
Summary of the method: (§2)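 Raji cells were treated with 32 pmol TPA to induce EBV early antigen activation. The test agent was added at 10, 100, 500 or 1000 mol ratio relative to TPA, and Raji cell viability was measured alongside EA activation.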

[6] = Cytotoxicity against human SK MEL28 cells after 48 hrs by SRB assay; type: functional; conditions: SK-MEL-28, 48 h
[7] = tested on: OVCAR-5; assay: Cytotoxicity against human OVCAR5 cells after 48 hrs by SRB assay; type: functional; conditions: OVCAR-5, 48 h
[8] = tested on: UACC-257; assay: Cytotoxicity against human UACC-257 cells after 48 hrs by SRB assay; type: functional; conditions: UACC-257, 48 h; summary of the method: as §1
[9] = tested on: NCI-H23; assay: Cytotoxicity against human NCI-H23 cells after 48 hrs by SRB assay; type: functional; conditions: NCI-H23, 48 h
[10] = tested on: A549; assay: Cytotoxicity against human A549 cells after 48 hrs by SRB assay; type: functional; conditions: A549, 48 h
[11] = tested on: Raji; assay: Inhibition of TPA-induced EBV-early antigen activation in human Raji cells at 1000 molar ratio relative to TPA; type: cell-based; parameters: scale not given: the % may be the effect or the level left; conditions: human gammaherpesvirus 4
[12] = tested on: ACHN; assay: Cytotoxicity against human ACHN cells after 48 hrs by SRB assay; type: functional
[13] = Cytotoxicity against human Raji cells assessed as cell viability at 500 molar ratio; type: cell-based; conditions: read-out: Activity; summary of the method: as §2
[14] = tested on: OVCAR-3; assay: Cytotoxicity against human OVCAR-3 cells after 48 hrs by SRB assay; type: functional; conditions: OVCAR-3, 48 h
[15] = tested on: SK-MEL-2; assay: Cytotoxicity against human SK-MEL-2 cells after 48 hrs by SRB assay; type: functional; conditions: SK-MEL-2, 48 h
[16] = Inhibition of TPA-induced EBV-early antigen activation in human Raji cells relative to TPA; type: cell-based, human gammaherpesvirus 4
[17] = tested on: UACC-62; assay: Cytotoxicity against human UACC-62 cells after 48 hrs by SRB assay; type: functional; conditions: UACC-62, 48 h; summary of the method: as §1
[18] = tested on: HT-29; assay: Cytotoxicity against human HT-29 cells after 48 hrs by SRB assay; type: functional; conditions: HT-29, 48 h
[19] = tested on: T47D; assay: Cytotoxicity against human T47D cells after 48 hrs by SRB assay; type: functional; summary of the method: as §1
[20] = tested on: K562; assay: Cytotoxicity against human K-562 cells after 48 hrs by SRB assay; type: functional; conditions: K562, 48 h
[21] = tested on: 786-0; assay: Cytotoxicity against human 786-0 cells after 48 hrs by SRB assay; type: functional; conditions: 786-0, 48 h
[22] = tested on: IGROV-1; assay: Cytotoxicity against human IGROV1 cells after 48 hrs by SRB assay; type: functional; conditions: IGROV-1, 48 h
[23] = tested on: LOX IMVI; assay: Cytotoxicity against human LOX IMVI cells after 48 hrs by SRB assay; type: functional
[24] = tested on: Raji; assay: Inhibition of TPA-induced EBV-early antigen activation in human Raji cells at 100 molar ratio relative to TPA; type: cell-based; parameters: scale not given: the % may be the effect or the level left; conditions: human gammaherpesvirus 4
[25] = tested on: MOLT-4; assay: Cytotoxicity against human MOLT-4 cells after 48 hrs by SRB assay; type: functional; conditions: MOLT-4, 48 h
[26] = tested on: SF-295; assay: Cytotoxicity against human SF-295 cells after 48 hrs by SRB assay; type: functional; conditions: SF-295, 48 h
[27] = tested on: HCC 2998; assay: Cytotoxicity against human HCC2998 cells after 48 hrs by SRB assay; type: functional; conditions: HCC 2998, 48 h
[28] = tested on: BT-549; assay: Cytotoxicity against human BT-549 cells after 48 hrs by SRB assay; type: functional; conditions: BT-549, 48 h
[29] = tested on: NCI/ADR-RES; assay: Cytotoxicity against human NCI/ADR-RES cells after 48 hrs by SRB assay; type: functional
[30] = tested on: MDA-MB-435; assay: Cytotoxicity against human MDA-MB-435 cells after 48 hrs by SRB assay; type: functional; conditions: MDA-MB-435, 48 h
[31] = Cytotoxicity against human Hs 578T cells after 48 hrs by SRB assay; type: functional
[32] = tested on: HCT-15; assay: Cytotoxicity against human HCT-15 cells after 48 hrs by SRB assay; type: functional; conditions: HCT-15, 48 h
[33] = Cytotoxicity against human HCT 116 cells after 48 hrs by SRB assay; type: functional; conditions: HCT-116, 48 h
[34] = tested on: RPMI-8226; assay: Cytotoxicity against human RPMI8226 cells after 48 hrs by SRB assay; type: functional; conditions: RPMI-8226, 48 h
[35] = tested on: PC-3; assay: Cytotoxicity against human PC-3 cells after 48 hrs by SRB assay; type: functional; conditions: PC-3, 48 h
[36] = tested on: TK-10; assay: Cytotoxicity against human TK-10 cells after 48 hrs by SRB assay; type: functional; conditions: TK-10, 48 h; summary of the method: as §1
[37] = tested on: NCI-H460; assay: Cytotoxicity against human NCI-H460 cells after 48 hrs by SRB assay; type: functional; conditions: NCI-H460, 48 h
[38] = tested on: NCI-H226; assay: Cytotoxicity against human NCI-H226 cells after 48 hrs by SRB assay; type: functional; conditions: NCI-H226, 48 h
[39] = tested on: NCI-H322M; assay: Cytotoxicity against human NCI-H322M cells after 48 hrs by SRB assay; type: functional
[40] = tested on: Raji; assay: Inhibition of TPA-induced EBV-early antigen activation in human Raji cells at 10 molar ratio relative to TPA; type: cell-based; parameters: scale not given: the % may be the effect or the level left; conditions: human gammaherpesvirus 4
[41] = tested on: HL-60; assay: Cytotoxicity against human HL-60 cells after 48 hrs by SRB assay; type: functional; conditions: HL-60, 48 h
[42] = tested on: HOP-62; assay: Cytotoxicity against human HOP-62 cells after 48 hrs by SRB assay; type: functional; conditions: HOP-62, 48 h
[43] = tested on: SNB-19; assay: Cytotoxicity against human SNB-19 cells after 48 hrs by SRB assay; type: functional; conditions: SNB-19, 48 h
[44] = tested on: RXF 393; assay: Cytotoxicity against human […] cells after 48 hrs by SRB assay; type: functional; conditions: RXF 393, 48 h
[45] = tested on: OVCAR-8; assay: Cytotoxicity against human OVCAR8 cells after 48 hrs by SRB assay; type: functional; conditions: OVCAR-8, 48 h
[46] = tested on: SF-268; assay: Cytotoxicity against human SF-268 cells after 48 hrs by SRB assay; type: functional; conditions: SF-268, 48 h
[47] = tested on: MDA-MB-231; assay: Cytotoxicity against human MDA-MB-231 cells after 48 hrs by SRB assay; type: functional; conditions: MDA-MB-231, 48 h
[48] = tested on: COLO 205; assay: Cytotoxicity against human COLO205 cells after 48 hrs by SRB assay; type: functional; conditions: COLO 205, 48 h
[49] = Cytotoxicity against human Raji cells assessed as cell viability at 10 molar ratio; type: cell-based; conditions: read-out: Activity; summary of the method: as §2
[50] = tested on: SN12C; assay: Cytotoxicity against human SN12C cells after 48 hrs by SRB assay; type: functional
[51] = tested on: EKVX; assay: Cytotoxicity against human EKVX cells after 48 hrs by SRB assay; type: functional
[52] = tested on: Raji; assay: Inhibition of TPA-induced EBV-early antigen activation in human Raji cells at 500 molar ratio relative to TPA; type: cell-based; parameters: scale not given: the % may be the effect or the level left; conditions: human gammaherpesvirus 4
[53] = tested on: CAKI-1; assay: Cytotoxicity against human Caki-1 cells after 48 hrs by SRB assay; type: functional; conditions: CAKI-1, 48 h
[54] = tested on: Mus musculus; assay: Antiinflammatory activity against TPA-induced ear edema in mouse; type: functional
Summary of the method: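 Specific-pathogen-free female ICR mice were housed five per cage at 24 ± 2 °C. Inflammation was induced on the ear with TPA at 1 µg/ear, and the test agent was applied per ear. Ear edema inhibition was expressed as ID50 in mg per ear.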

[55] = tested on: U-251; assay: Cytotoxicity against human U251 cells after 48 hrs by SRB assay; type: functional; conditions: U-251, 48 h; summary of the method: as §1
[56] = Cytotoxicity against human Raji cells assessed as cell viability at 1000 molar ratio; type: cell-based; conditions: read-out: Activity; summary of the method: as §2
[57] = tested on: Malme-3M; assay: Cytotoxicity against human MALME-3M cells after 48 hrs by SRB assay; type: functional
[58] = tested on: SW-620; assay: Cytotoxicity against human SW620 cells after 48 hrs by SRB assay; type: functional; conditions: SW-620, 48 h
[59] = tested on: SK-MEL-5; assay: Cytotoxicity against human SK-MEL-5 cells after 48 hrs by SRB assay; type: functional; conditions: SK-MEL-5, 48 h
[60] = tested on: CCRF-CEM; assay: Cytotoxicity against human CCRF-CEM cells after 48 hrs by SRB assay; type: functional

CCCCOC(=O)[C@H]1O[C@@H](O[C@H]2CC[C@]3(C)[C@H]4CC=C5[C@@H]6CC(C)(C)CC[C@]6(C(=O)O[C@@H]6O[C@H](CO)[C@@H](O)[C@H](O)[C@H]6O)CC[C@@]5(C)[C@]4(C)CC[C@H]3C2(C)C)[C@H](O)[C@@H](O)[C@@H]1O
GI50 [1]: 1.04 µM
GI50 [2]: 1.6 µM
GI50 [3]: 2.08 µM
GI50 [4]: 12.7 µM
viability at 100 molar ratio [5]: > 80%
GI50 [6]: 2.6 µM
GI50 [7]: 3.07 µM
GI50 [8]: 4.18 µM
GI50 [9]: 1.48 µM
GI50 [10]: 1.83 µM
Activity [11]: 10.1%
GI50 [12]: 6.29 µM
viability at 500 molar ratio [13]: > 80%
GI50 [14]: 3.27 µM
GI50 [15]: 1.85 µM
IC50 [16]: 479 molar ratio
GI50 [17]: 0.89 µM
GI50 [18]: 2.07 µM
GI50 [19]: 1.75 µM
GI50 [20]: 1.58 µM
GI50 [21]: 1.56 µM
GI50 [22]: 1.7 µM
GI50 [23]: 0.81 µM
Activity [24]: 70%
GI50 [25]: 1 µM
GI50 [26]: 2.56 µM
GI50 [27]: 0.89 µM
GI50 [28]: 1.7 µM
GI50 [29]: > 50 µM
GI50 [30]: 2.52 µM
GI50 [31]: 1.62 µM
GI50 [32]: 6.73 µM
GI50 [33]: 1.12 µM
GI50 [34]: 0.78 µM
GI50 [35]: 1.26 µM
GI50 [36]: 1.85 µM
GI50 [37]: 2.51 µM
GI50 [38]: 1.49 µM
GI50 [39]: 4.08 µM
Activity [40]: 100%
GI50 [41]: 1.21 µM
GI50 [42]: 2.22 µM
GI50 [43]: 1.44 µM
GI50 [44]: 1.65 µM
GI50 [45]: 4.28 µM
GI50 [46]: 2.17 µM
GI50 [47]: 1.15 µM
GI50 [48]: 1.36 µM
viability at 10 molar ratio [49]: > 80%
GI50 [50]: 1.39 µM
GI50 [51]: 3.39 µM
Activity [52]: 48.1%
GI50 [53]: 17.2 µM
ID50 [54]: 0.07 mg
GI50 [55]: 1.06 µM
viability at 1000 molar ratio [56]: 70%
GI50 [57]: 1.47 µM
GI50 [58]: 1.93 µM
GI50 [59]: 0.93 µM
GI50 [60]: 23.1 µM
